# m-calpain inh – inhibitors of pig calpain II, primary screen, biochemical, fluorogenic peptide substrate, 1536-well; inhibition, % at 16 µM; 220,000 tested, 0.37% active; purified calpain II, 30 min;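 active = inhibition above about 50%, limit read from the data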
# Bim-Mcl-1 – inhibitors of Bim peptide binding to Mcl-1, primary screen, biochemical, bead-based flow cytometry, multiplex; Bim peptide-Mcl-1 binding; 190,000 tested, 0.1% active; Induced myeloid leukemia cell differentiation protein Mcl-1 (Homo sapiens), Q07820; inhibition, % at 10 µM; in the data active = inhibition above about 40%;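 also: 0% = no compound tracer wells and 100% = peptide blocker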
# Target sequence (Q07820 whole entry, looked up): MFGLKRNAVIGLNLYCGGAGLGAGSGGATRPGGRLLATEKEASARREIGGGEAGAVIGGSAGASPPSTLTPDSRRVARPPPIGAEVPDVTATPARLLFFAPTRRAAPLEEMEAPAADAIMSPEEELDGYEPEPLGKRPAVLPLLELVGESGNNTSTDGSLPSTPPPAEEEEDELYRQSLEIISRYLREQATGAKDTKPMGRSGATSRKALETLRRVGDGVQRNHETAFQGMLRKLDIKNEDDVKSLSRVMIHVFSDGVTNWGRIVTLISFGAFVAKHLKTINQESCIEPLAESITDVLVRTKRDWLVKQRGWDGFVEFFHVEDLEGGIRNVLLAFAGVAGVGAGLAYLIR
# Mcl1 Noxa PPI – Mcl-1/Noxa binding inhibitors, primary screen, biochemical, TR-FRET, 1536-well. inhibition, % at 21.7 µM. 220,000 tested, 1.5% active. AID 1022, 2008. TR-FRET Mcl-1/Noxa peptide binding, 2 h;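 active = compounds that cut the protein-peptide binding signal by more than 50% relative to plate controls in a single-dose test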;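 also: His-tagged Mcl-1 with rhodamine Noxa BH3 peptide and terbium anti-His antibody; 0% = Mcl-1 plus Noxa peptide wells and 100% = peptide-only wells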
# Mcl1 Bid PPI – Mcl-1/Bid binding inhibitors, primary screen, biochemical, TR-FRET, 1536-well; Induced myeloid leukemia cell differentiation protein Mcl-1 (Homo sapiens), Q07820; TR-FRET Mcl-1/Bid-Dy647 peptide binding; inhibition, % at 21.7 µM; 220,000 tested, 0.97% active;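 active = compounds that cut the binding signal by more than half at the single screening dose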;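 also: His-tagged Mcl-1 with europium anti-His antibody binding Bid BH3 peptide; 0% = Mcl-1 plus peptide wells and 100% = peptide-only wells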
# Biofilm kill mix – clotrimazole potentiators killing C. albicans biofilm, primary screen, 4-compound mixtures | inhibition, % at 7.6 µM | 120,000 tested, 0.02% active | C. albicans biofilm persisters + clotrimazole, fluorescence viability; primary screen in compound mixtures of four per well;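 also: compounds exposed to preformed 24 h biofilms for 48 h; 0% = untreated biofilm control and 100% = clotrimazole plus chlorhexidine kill blank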
#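 System: C. albicans CAF4-2 wild-type biofilms; Medium: RPMI/MOPS medium, pH 7.0; Reagent: Clotrimazole, 50 µg/mL; Times: biofilm formation 24 h, compound exposure 48 h, 37 °C; Detection: 2-h Alamar Blue fluorescence, 535/590 nm excitation/emission; Evaluation: percent inhibition of biofilm viability.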
# Arbovirus inh – antivirals against arbovirus infection, primary screen, cell-based, full library, 10K replicate subset. arbovirus infection cell-based antiviral screen. inhibition, % at 10 µM. 200,000 tested, 0.37% active. AID 1251, 2008; in the data active = inhibition above about 30%
# Active calls of the source: *; . = not tested or not shown. Shown are actives, neighbours in structure and some others; about 2.8% of the full set was active somewhere.
SMILES,m-calpain inh,Bim-Mcl-1,Mcl1 Noxa PPI,Mcl1 Bid PPI,Biofilm kill mix,Arbovirus inh
O=Cc1ccc(OCc2ccccn2)cc1,-26,22,15,-15,12,34*
O=C1C2C3C=CC(C2C(=O)N1CCCO)C1C2C(=O)N(CCCO)C(=O)C2C31 (stereo not drawn),-3,1,-4,63*,.,5
OC(CNCCc1ccccc1)c1ccccc1 (stereo not drawn),19,0,-12,-10,.,10
CCOc1ccc(-c2csc3ncn(-c4ccc(OC)cc4)c(=O)c23)cc1,2,-1,5,84*,25,-9
N#C/C(=C\c1ccc(N2CCCC2)c([N+](=O)[O-])c1)c1nc2ccccc2[nH]1,-162,-2,36,68*,.,-8
Cc1ccc(N=Nc2ccc(N)cc2C)c(S(N)(=O)=O)c1,-12,.,52*,15,21,.
COc1cc(/C=C/C(=O)OCC(=O)Nc2cc(C)c(C)cc2[N+](=O)[O-])ccc1O,7,.,93*,41,13,.
CN1C=C/C(=C\c2cc[n+](C)c3ccccc23)c2ccccc21,26,2,85*,1,32,-4
Cc1ccc(C2=C(c3ccc([N+](=O)[O-])cc3)C(=O)OC2)cc1C,-3,0,-15,9,15,17
CCSc1nc2nn(-c3ccccc3)c(=O)c-2c2n1CCCCC2,2,1,10,-29,.,6
O=C(/C=C/c1ccc2c(c1)OCO2)Nc1nc(-c2ccc(F)cc2)cs1,5,-4,4,-7,-2,-19
CCN1CCN(C(c2cccs2)C(C)NC(=S)Nc2cccc(C)c2C)CC1 (stereo not drawn),-13,.,-12,-42,11,.
CCOC(=O)c1ccc(NC(=O)Cn2nnc(-c3ccccc3)n2)cc1,-16,-4,-3,2,.,39*
CC1OC(Oc2c(-c3cc(O)c(O)c(O)c3)oc3cc(O)cc(O)c3c2=O)C(O)C(O)C1O (stereo not drawn),41,.,44,-37,24,.
COc1ccc(/C=N/Nc2cn[nH]c(=O)c2Cl)cc1,-51,8,4,-28,8,7
O=C1c2ccccc2C(=O)N1/N=C/c1ccc(O)c(O)c1,3,-2,72*,-66,11,-2
Cc1cccc(N2CCN(C(=O)Cn3sc4nc(C)cc(C)c4c3=O)CC2C)c1 (stereo not drawn),-48,-4,59*,-52,.,-39
COc1ccc(N2Cc3cccc(C(=O)N4CCOCC4)c3C2=O)cc1,-11,-3,13,-36,.,4
CCOc1ccc(NC(=S)N2CCN(CCN3C(=O)c4cccc5cccc(c45)C3=O)CC2)cc1,-8,-1,27,26,7,-11
CCSc1ncnc2c1sc1nc(-c3ccco3)c3c(c12)CC(C)(C)OC3,-16,2,28,-12,.,3
COc1ccc(NC(C)C(=O)Nc2ccc(C(C)(C)C)cc2)cc1Cl (stereo not drawn),44,0,10,3,.,-25
CSc1nc2cc(Oc3cccc(Cl)c3Cl)c(Cl)cc2[nH]1,61*,-3,5,5,.,-22
COC(=O)CN1C(=O)N/C(=C/c2ccc(OC)cc2)C1=O,27,-7,29,-37,14,1
Cc1ccc(/C=C/C(=O)N2CCc3ccccc32)o1,-31,-5,61*,-89,2,1
c1ccc(-c2nc(NCc3cccnc3)c3oc4ccccc4c3n2)cc1,15,-1,36,63*,.,-22
SMILES,m-calpain inh,Bim-Mcl-1,Mcl1 Noxa PPI,Mcl1 Bid PPI,Biofilm kill mix,Arbovirus inh
N#Cc1c2nc3ccccc3nc2n2cc(NC(=O)c3ccc(F)cc3)ccc12,-68,12,111*,86*,11,-17
COc1cc(CNCCSc2nnnn2C)cc(Br)c1OCc1ccccc1,9,-2,7,-11,16,-2
Cc1cc(NC(=O)CN2C(=O)NC3(CCCCCC3)C2=O)no1,18,.,6,8,7,.
CCn1c(=O)cc(C(F)(F)F)[nH]c1=S,4,-1,27,-9,18,5
Cc1oc(-c2ccc(Cl)cc2)cc1-c1nn2c(-c3ccoc3C)nnc2s1,-279,0,89*,55*,.,6
CC(C)(C)c1nc(NCCN2CCOCC2)c2nnn(Cc3ccccc3Cl)c2n1,-29,41*,-1,-1,.,8
O=C(Nc1ccccc1)c1[nH]ncc1[N+](=O)[O-],4,-2,2,-13,.,6
CCOc1cc(NC(=S)NCCCN2CCOCC2)c(OCC)cc1NC(=O)c1ccc(C)cc1,-56,-1,19,-47,13,-4
CN(C)CCOCCOc1ccc(Cl)cc1Br,12,0,25,26,10,-10
O=C(COc1ccc(Cl)cc1Cl)NCC(=O)N/N=C/c1c[nH]c2ccccc12,5,-5,58*,21,5,-3
Nc1nnc(CC(=O)N/N=C/c2cccc(OCCOc3ccccc3)c2)s1,-13,0,-6,51*,.,-13
O=C(O)c1ccc(N=Nc2c(O)[nH]c3cc(Cl)ccc23)cc1,5,.,62*,-58,13,.
CCN(CC)C(=O)CN(C)S(=O)(=O)c1cccc2nsnc12,-3,-1,-7,76*,.,10
CCOc1ccc(OCC(=O)Nc2ccc(OC)cc2[N+](=O)[O-])cc1,18,5,14,-16,-3,2
CCOC(=O)N1CCC(Nc2c(Nc3cccc(CC)c3)c(=O)c2=O)CC1,26,-5,18,-16,.,36*
C=CCn1c(=NC(=O)c2ccco2)sc2cc(C(=O)OC)ccc21,-41,-5,-38,29,9,5
CC1CCCCC1NCC(=O)NCc1ccc(F)cc1 (stereo not drawn),23,0,25,58*,14,-2
O=C(CCN1C(=O)S/C(=C\c2ccccc2)C1=O)Nc1ccc(S(=O)(=O)Nc2nccs2)cc1,-74,-1,82*,-84,.,6
CC(C)N(Cc1ccccc1)C(=S)Nc1ccccc1F,20,.,3,-4,19,.
Cc1ccc(-c2ccc(/C=N/NC(=S)Nc3ccccc3)o2)cc1[N+](=O)[O-],-22,-3,-33,-121,.,-13
N=C1/C(=C\c2ccc(-c3cc(Cl)cc(Cl)c3)o2)C(=O)N=C2SC=C(c3ccccc3)N12,-33,-1,17,-12,17,-9
COc1ccc(-c2cc(-c3ccccc3)nc(SCC(=O)Nc3ncc(C)s3)c2C#N)cc1,-73,-3,-122,-105,3,-8

# Screening data: PubChem, several laboratories
